The values below come from ChEMBL document CHEMBL4513216, “Probing the Open Global Health Chemical Diversity Library for Multistage-Active Starting Points for Next-Generation Antimalarials” (ACS Infect Dis, 2020).

This series in a line: Toxicity liver stage against HepG2, at 10uM. Format: cell-based. The following applies: human, HepG2-A16-CD81EGFP cells; read-out: INHIBITION
The arrangement: test concentration 10 uM, cell line HepG2-A16-CD81EGFP. Put shortly: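 Uninfected HepG2-A16-CD81EGFP cells, 3 × 10^3 per well, 1536-well, plated on prespotted compound at 10 μM final, parasite-free screening media added to match infected plates; puromycin 10 μM positive, DMSO 0.5% negative; run in parallel with 48 h PbLuc assay at 37 °C, 5% CO2; viability by CellTiter-Glo luminescence, normalized to controls.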
On to `CC(C)c1cc(C2CCN(C(=O)Cn3cncn3)CC2)[nH]n1`, for which the cytotoxicity at 10 µM was 3.65%.

Regarding `CCC=C(C)C(=O)N1CSCC1C(=O)NC1=NCCS1` (configuration not stated), the cytotoxicity at 10 µM is 11.8%.

As to `Cc1cc2n(n1)CC(CNCCc1cnn(C)c1)CN2` (configuration not stated), the cytotoxicity at 10 µM came to 5.27%.

On to `FC(F)(F)Oc1ccc(-c2c[nH]c([C@@H]3COCCN3)n2)cc1`, for which the cytotoxicity at 10 µM is -8.64%.

With `Cc1cccc(CN2CCC(c3nnc(-c4scnc4C)o3)CC2)c1`, the cytotoxicity at 10 µM was -3.8%.

Regarding `Cc1cccc(CN2C(=O)CCC23CCN(c2ncc(F)cn2)CC3)n1`, the cytotoxicity at 10 µM is 9.11%.

`CN(C)Cc1ccnc(C2CCCN2Cc2cccc(F)c2F)n1` (configuration not stated): the cytotoxicity at 10 µM is 2.22%.

Consider `CCCNC(=O)CN1CCN(Cc2csc(C(C)(C)C)n2)CC1`, for which the cytotoxicity at 10 µM is -7.88%.

Turning to `COc1ncccc1C(=O)N1CCCC(n2ccnc2)C1` (configuration not stated), the cytotoxicity at 10 µM was -5.1%.

For `Cc1cc(=O)[nH]c(-n2nc(-c3ccccc3)cc2N)n1`, the cytotoxicity at 10 µM was found to be 5.71%.

Regarding `COC(=O)c1ccc(Cn2nc(C)cc2C)c(OC)c1`, the cytotoxicity at 10 µM stood at 10.7%.

Regarding `Cc1cc(C)n(CC2CCCN2C(=O)c2cnn(C)c2C2CC2)n1` (configuration not stated), the cytotoxicity at 10 µM was -0.489%.

Turning to `CNC(=O)c1cccc(CCNC2CCSc3ccccc32)c1` (configuration not stated), the cytotoxicity at 10 µM was 3.42%.

For the molecule `Oc1cccc(CNCCC2CCCO2)c1` (configuration not stated), the cytotoxicity at 10 µM worked out at 4.08%.

On to `CCCS(=O)(=O)N1CCN(CCOC)c2nc(C)ccc2C1`, for which the cytotoxicity at 10 µM stood at 8.07%.

In the case of `Cc1csc(C(C)(C)NCC(=O)N2CCCC(C(F)(F)F)C2)n1` (configuration not stated), the cytotoxicity at 10 µM was 6.32%.

`Cc1cccc(NS(=O)(=O)c2cnn(C)c2)c1C#N`: the cytotoxicity at 10 µM is -0.655%.

For the molecule `O=C(CC1CCc2ccccc21)NC1(C(=O)O)CCOCC1` (configuration not stated), the cytotoxicity at 10 µM was -2.13%.

Take `CN(C)C(=O)Cn1c(C2CC2)c(CN2CCSCC2)c2cccnc21`: the cytotoxicity at 10 µM was determined as 4.06%.

As for `O=C1CC2(CCN(c3nccc(-c4cc(C(=O)O)ccn4)n3)CC2)CN1`, the cytotoxicity at 10 µM came out at 2.16%.

Consider `Cc1cc(NC(=O)CNc2ccc(Br)cc2F)on1`, for which the cytotoxicity at 10 µM is -28.1%.

Take `COc1cccc(CC(=O)N2CCN(C)c3ncccc3C2)c1`: the cytotoxicity at 10 µM turned out to be 2.33%.

As for `NCc1cnn(-c2ccccc2C(=O)NCCCn2ccnc2)c1`, the cytotoxicity at 10 µM was -3.01%.

For the molecule `CCN1CC(=O)NCC12CCN(C(=O)c1ccco1)C2` (configuration not stated), the cytotoxicity at 10 µM was -2.86%.

`C=C(C)Cn1ccc2cc(OC)c(F)cc2c1=O`: the cytotoxicity at 10 µM is 3.09%.

`Cc1nc2ncc3c(=O)n(C)ccc3n2n1`: the cytotoxicity at 10 µM was -15.4%.

Regarding `Nc1nc(CCC(=O)N2C[C@H](c3ccccc3)[C@@H](N)C2)cs1`, the cytotoxicity at 10 µM amounted to 4.49%.

For the molecule `CNC(=O)[C@@H](c1ccccc1OC)N1CCC[C@H]1C(=O)NC(C)(C)C`, the cytotoxicity at 10 µM is -6.67%.

`CNc1ncc(CN(C)C(=O)c2ccccc2C2CCNC2)cn1` (configuration not stated): the cytotoxicity at 10 µM was found to be 0.272%.

In the case of `CCOC(=O)c1ccc(CNC(=O)c2ccc(C)nc2)o1`, the cytotoxicity at 10 µM worked out at 10.6%.

As for `O=C(c1cocn1)N1CCC[C@]2(C[C@@H](OCC3CC3)CO2)C1`, the cytotoxicity at 10 µM is -76.4%.

For the molecule `Cc1ccc2c(c1)C1(CCN(S(C)(=O)=O)CC1)CN2C(=O)N(C)C`, the cytotoxicity at 10 µM is -121%.

Regarding `COc1cc(Br)c(CNC2CCCNC2=O)cc1OC` (configuration not stated), the cytotoxicity at 10 µM amounted to 1.93%.

Consider `O=C(O)CN1CCC(F)(F)C2(CCN(c3ccccc3)C2)C1` (configuration not stated), for which the cytotoxicity at 10 µM is 10.7%.

Regarding `Cn1ncc(N2CCC(CNC(=O)[C@@H](N)c3ccccc3)CC2)cc1=O`, the cytotoxicity at 10 µM stood at 4.18%.

For `CC(=O)N1CCN(C(=O)NCCCN(C)S(C)(=O)=O)CC1`, the cytotoxicity at 10 µM was -7.33%.

`CCN(CCC(F)(F)F)S(=O)(=O)c1cccc(F)c1C#N`: the cytotoxicity at 10 µM was -3.77%.

For the molecule `Cc1nc(O)cc(CCNC(=O)C2CC(=O)N(CC(C)C)C2)n1` (configuration not stated), the cytotoxicity at 10 µM was -8.11%.

In the case of `Cc1cc(C(F)(F)F)nn1C(C)C(=O)Nc1ccc(Cl)cn1` (configuration not stated), the cytotoxicity at 10 µM stood at 11.6%.

For `CNC(=O)N1CC[C@H]2N(C)CC[C@@]2(C(=O)N2CCOCC2)CC1`, the cytotoxicity at 10 µM is -2.72%.

As to `CCc1noc(CN(Cc2cccs2)C2CC2)n1`, the cytotoxicity at 10 µM turned out to be 1.44%.

For `CCC[C@H]1CN(C(=O)Cn2ccccc2=O)C[C@@H]1NS(C)(=O)=O`, the cytotoxicity at 10 µM was determined as 11.1%.

`O=C(CC(F)(F)F)N1CCc2[nH]nc(-c3ccc4c(c3)OCO4)c2C1`: the cytotoxicity at 10 µM was -149%.

As to `Cn1c(CCNc2nccnc2C#N)nc2cc(Cl)ccc21`, the cytotoxicity at 10 µM is -6%.

Regarding `CSC(C)C(=O)N(C)CCCc1cc(-c2ccccc2)no1` (configuration not stated), the cytotoxicity at 10 µM amounted to 2.63%.

In the case of `O=C(CN1CC(n2cccn2)C1)NCCCc1ccccc1`, the cytotoxicity at 10 µM is -9.51%.

For `CC(C)[C@H]1CN(C(=O)CC2CCC2)C[C@@H]1N(C)C`, the cytotoxicity at 10 µM came to 8.91%.

Take `c1ccc(CO[C@H]2CO[C@@]3(CCCN(Cc4cccnc4)C3)C2)nc1`: the cytotoxicity at 10 µM is -6.37%.

On to `CCc1nc(CCNC(=O)Nc2cc(C(N)=O)sc2C)cs1`, for which the cytotoxicity at 10 µM was 24.6%.

In the case of `Cc1nc(N)sc1C(=O)N1CCC(C(O)Cc2ccccc2)CC1` (configuration not stated), the cytotoxicity at 10 µM came out at 2.29%.

Turning to `O=C(c1cnccn1)N1CCCC(Cn2cc(C3CCCC3)nn2)C1` (configuration not stated), the cytotoxicity at 10 µM is -4.86%.

Consider `CC(C)CNc1nccc(-c2cnc3sc(Cl)cn3c2=O)n1`, for which the cytotoxicity at 10 µM was -0.723%.

With `Cn1cc(C2CC(=O)NC23CCN(C(=O)c2ccc[nH]2)CC3)cn1` (configuration not stated), the cytotoxicity at 10 µM was found to be 8.94%.

For `NC(=O)COCCNC(=O)Nc1sc2ccccc2c1Cl`, the cytotoxicity at 10 µM was found to be 8.81%.

For the molecule `Fc1ccccc1-c1nc(CNCCn2cccn2)cs1`, the cytotoxicity at 10 µM was -9.53%.

In the case of `Cc1noc(C)c1C(=O)NCc1cc[nH]n1`, the cytotoxicity at 10 µM was found to be 9.31%.

With `COc1ccc(C2CCCCCN2CCCNS(C)(=O)=O)cc1` (configuration not stated), the cytotoxicity at 10 µM was -6.07%.

Turning to `CC1=N[C@@]2(CC[C@@H]3CN(Cc4ccccc4F)C[C@@H]32)C(=O)N1CC1CC1`, the cytotoxicity at 10 µM was 1.47%.

With `O=C(NCc1nnc2n1CCCCC2)N1CCC2(CCCCC2)C1`, the cytotoxicity at 10 µM is -13.4%.

Take `COCCN1CCC(c2nc3ccc(N4CCCC4)cn3n2)CC1`: the cytotoxicity at 10 µM amounted to 11.8%.

Consider `Cc1noc(C)c1CC(=O)N1CCN(Cc2cscn2)CC1`, for which the cytotoxicity at 10 µM is -8.72%.

Consider `CNc1nc(CS(=O)(=O)c2ccccc2)cs1`, for which the cytotoxicity at 10 µM was determined as 13%.

Take `CCN1CC(C(=O)NC(C)(C)CC)CC1=O` (configuration not stated): the cytotoxicity at 10 µM stood at 1.82%.

Turning to `CC(C)(C)C(=O)N1C[C@H](c2ccsc2)[C@H]2CN(C3CCCCC3)CC[C@H]21`, the cytotoxicity at 10 µM turned out to be 5.9%.

With `CS(=O)(=O)c1nnc(NC(=O)CCc2cccs2)[nH]1`, the cytotoxicity at 10 µM stood at 8.91%.

Regarding `CN(Cc1nccn1C)S(=O)(=O)Cc1cccc(C#N)c1`, the cytotoxicity at 10 µM was determined as 4.16%.

Consider `NS(=O)(=O)c1cnn(CC(=O)Nc2c(Cl)cccc2Cl)c1`, for which the cytotoxicity at 10 µM was -7.2%.

`CCc1nn(C)c(Cl)c1CN1CCC(c2cc(O)nc(C)n2)CC1`: the cytotoxicity at 10 µM was -9.74%.

Regarding `O=C(NCC1CCOC1)c1csc(-c2ccc(Cl)cc2)n1` (configuration not stated), the cytotoxicity at 10 µM is -11.6%.

As for `O=C(CCc1cn[nH]c1)N1C[C@@H](CN2CCOCC2)C[C@H](CO)C1`, the cytotoxicity at 10 µM came to 3.13%.

For the molecule `CCC1CN(C(=O)c2cccnc2O)CCC(=O)N1Cc1ccccc1` (configuration not stated), the cytotoxicity at 10 µM came out at 3.65%.

Regarding `Cc1ccc(CNc2cnn(CC(F)F)c2)cc1C`, the cytotoxicity at 10 µM was -0.71%.

As for `O=c1[nH]c(NC2CCCC2)nc2nccc(-c3cccs3)c12`, the cytotoxicity at 10 µM is -18.1%.

In the case of `CCN(Cc1cccc(Cl)c1)Cn1nc(C)c2c(C)onc2c1=O`, the cytotoxicity at 10 µM is -13%.

Regarding `CC1CN(CC2CCCCC2)CCN1c1ccc2nncn2n1` (configuration not stated), the cytotoxicity at 10 µM is 13.8%.

In the case of `Cc1ncsc1-c1nnc(C2CCN(CC3CCCCC3)CC2)o1`, the cytotoxicity at 10 µM worked out at 1.59%.

Regarding `c1ccc(NCc2cn3c(n2)CN(Cc2ccoc2)CC3)nc1`, the cytotoxicity at 10 µM worked out at 10.4%.

As to `O=C(Nc1nc2c(s1)CN(S(=O)(=O)C1CC1)CC2)c1ccc(=O)[nH]c1`, the cytotoxicity at 10 µM was -11.1%.

Regarding `CCc1sc(-c2nnc(CNCCn3cccn3)o2)cc1C`, the cytotoxicity at 10 µM was 5.05%.

As to `CS(=O)(=O)Nc1ccn(Cc2ccc(F)cc2Cl)n1`, the cytotoxicity at 10 µM was 6.64%.

For `CCC(=O)N1CC[C@H]2[C@H](C[C@@H](CN3CCCC3)N2c2nccs2)C1`, the cytotoxicity at 10 µM is 10.2%.

On to `O=C(O)c1cc(Br)cnc1OCC1CC1`, for which the cytotoxicity at 10 µM turned out to be 6.43%.

With `CC(C)[C@H]1COC(=O)N1CC(=O)N1CCCN(C(=O)c2ccoc2)CC1`, the cytotoxicity at 10 µM worked out at 3.38%.

`O=C1CC(N(C(=O)COc2ccc(F)cc2F)C2CC2)C(=O)N1` (configuration not stated): the cytotoxicity at 10 µM was -3.59%.

In the case of `CC(C)n1ncc2c1NC(=O)CC21C(=O)Nc2c(Cl)cccc21` (configuration not stated), the cytotoxicity at 10 µM was -1.58%.

On to `O=c1ccc(-c2ccccc2F)nn1CCN1CCCS1(=O)=O`, for which the cytotoxicity at 10 µM is -10%.

For the molecule `O=C(NCc1ccco1)c1cccc(CN2CCCC2CO)c1` (configuration not stated), the cytotoxicity at 10 µM was -3.13%.

For the molecule `CSc1ncn(-c2nc(N(C)C)nc(N(C)C)n2)n1`, the cytotoxicity at 10 µM is -3.54%.

Turning to `Cn1c(CN2CCCc3cc(F)cc(F)c32)cc(=O)n(C)c1=O`, the cytotoxicity at 10 µM is 17.3%.

For the molecule `COc1ccccc1CC(=O)N1CCC(NCc2c[nH]nc2C)CC1`, the cytotoxicity at 10 µM is -13.5%.

Consider `Oc1cc(C2CCCCN2Cc2ccsc2)nc(-c2ccncc2)n1` (configuration not stated), for which the cytotoxicity at 10 µM came out at 9.89%.

`CCNC(=O)NC(=O)C(C)N1CCCc2cc(OC)ccc2C1` (configuration not stated): the cytotoxicity at 10 µM turned out to be 9.86%.

In the case of `Cc1ccc(C(=O)Nc2ccc(N3CCCC3)cn2)cc1C`, the cytotoxicity at 10 µM was 26.9%.

Take `COc1ccc(S(=O)(=O)N2CCCC3(CCCN3S(C)(=O)=O)C2)cc1` (configuration not stated): the cytotoxicity at 10 µM was -0.908%.

For the molecule `CN(Cc1ccccc1)CC(C)(C)NC(=O)c1ccc(C(N)=O)cn1`, the cytotoxicity at 10 µM was -0.616%.

Consider `O=C(CN1C(=O)CCNC1=O)N1CCC2(CCc3ccccc32)CC1`, for which the cytotoxicity at 10 µM was -11.2%.

Regarding `O=c1[nH]c(CCN2CCCC(Cn3cncn3)C2)nc2ccccc12` (configuration not stated), the cytotoxicity at 10 µM was -8.62%.
